Results on five sequences are retold here after the EternaBench riboswitch data.

The data set concerns MS2 coat protein. In words: apparent Kd, MS2 coat protein; higher = weaker binding; RNA-MaP array; tryptophan 2.4 mM where present. The method, boiled down:
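The apparent Kd is reported as the median of filtered per-cluster binding-curve fits. To get these curves, designs transcribed by stalled E. coli RNA polymerase on Illumina sequencing-chip clusters were titrated with SNAP-549-labelled MS2 coat protein from 0.7 or 1.5 nM, doubling to 3 µM. Titrations were run without and then with constant ligand in 100 mM Tris-HCl pH 7.5, 80 mM KCl, 4 mM MgCl2, BSA, DTT, yeast tRNA and Tween-20, and green signal was normalised to red-channel RNA signal and control-cluster median Fmax.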

The mark [1] stands for this setting: designed as: ON switch for tryptophan, no ligand.
[2] abbreviates: ligand present: tryptophan, designed as: ON switch for tryptophan.
The mark [3] stands for this setting: designed as: OFF switch for tryptophan, no ligand.
Setting [4] is: ligand present: tryptophan, designed as: OFF switch for tryptophan.

For the sequence “UUUUACGGCGAUCUGGGUUUACCAGAUCGGCGAGGACCGGUACGGCCGCCACUCGUGUUUCUUUGACAUGAGGAUCACCCAUGUA”, the “apparent Kd” value runs as follows: under setting [1], 26.9 nM; under setting [2], 16.2 nM.
Regarding “AACGCGGUGAUGGUAGCCGGACGCUAGGUACGAGGACCGGUACGGCCGCCACUCGGAGUCCUACGACAUGAGGAUCACCCAUGUA”, the “apparent Kd” value is, setting by setting: under setting [1], 127 nM; under setting [2], 67.5 nM.
Turning to “UAAUCAGUGCCGGUUCUCGGAUCCUCAUGUCGAGGACCGGUACGGCCGCCACUCGGAACAUGAGGAUCACCCAUGUAAUAAUAAU”, the “apparent Kd” value reads like this: under setting [3], 97.3 nM; under setting [4], 92.7 nM.
As to “CCUCAAUAGACGGCCGCCACUGAGACAUGAGGAUACAUGAGGAUCACCCAUGUGGGUGUGUCACGCAGGACCGGGUCAAGACCCG”, the “apparent Kd” value was determined as 523 nM under setting [1] and 514 nM under setting [2].
For “AAUUAUCAGUCGGCCGCCACUGACACAUGAGGAUCACCCAUGUAACUUGGGUUAAAUUUAAUAAACAGGACCGGGACAAAGGCUA”, the “apparent Kd” value under setting [3] was 186 nM and the “apparent Kd” value under setting [4] turned out to be 184 nM.

The apparent Kd is the concentration giving half-maximal binding under the conditions of the assay.
